Measured values from ChEMBL document CHEMBL2346537, “Phenylimino-2H-chromen-3-carboxamide derivatives as novel small molecule inhibitors of β-secretase (BACE1)” (Bioorg Med Chem, 2013).

Tests used:
Beta-secretase 1 = Beta-secretase 1 (Homo sapiens, UniProt P56817); test: Inhibition of BACE1 (unknown origin) expressed in baculovirus expression system using Rh-EVNLDAEFK-Quencher as substrate after 90 mins by FRET assay
[1] = Cytotoxicity against mouse Neuro2a cells expressing APP Swedish mutant assessed as cell viability at 5 uM after 24 hrs by MTT assay relative to control; type: cell-based, N2a; details: read-out: Activity
Outline: (§1)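 N2a-APPswe cells seeded at 2 × 10⁵ cells/ml (8 × 10⁴/well), grown overnight at 37 °C, then dosed as in the Aβ assay (DMSO diluted in medium, final DMSO under 0.5%). MTT 0.5 mg/ml added for 4 h at 37 °C, formazan dissolved in DMSO, read at 570 nm with 655 nm background. Viability given as percent of untreated control. Average of 3–4 experiments ± SEM.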

[2] = Cytotoxicity against mouse Neuro2a cells expressing APP Swedish mutant assessed as cell viability at 10 uM after 24 hrs by MTT assay relative to control; type: cell-based, N2a; details: read-out: Activity; outline: as §1
[3] = molecular target: Beta-secretase 1 (Mus musculus) (UniProt P56818); test: Inhibition of BACE1 in mouse Neuro2a cells expressing APP Swedish mutant assessed as inhibition of amyloid beta (1 to 40) production at 5 uM after 24 hrs by sandwich ELISA relative to control; type: cell-based
Outline: (§2)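 N2a-APPswe cells seeded at 2 × 10⁵ cells/ml and incubated overnight at 37 °C. Medium replaced, compound in growth medium added (DMSO under 0.5%), incubated 24 h. Conditioned medium collected with 0.1 mM PMSF. Human Aβ1–40 measured by colorimetric sandwich ELISA at 450 nm. Percent inhibition relative to untreated cells, 2–3 experiments ± SEM.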

[4] = molecular target: Beta-secretase 1 (Mus musculus) (UniProt P56818); test: Inhibition of BACE1 in mouse Neuro2a cells expressing APP Swedish mutant assessed as inhibition of amyloid beta (1 to 40) production at 10 uM after 24 hrs by sandwich ELISA relative to control; type: cell-based; outline: as §2

Chain of Beta-secretase 1 (Mus musculus) (P56818 whole entry): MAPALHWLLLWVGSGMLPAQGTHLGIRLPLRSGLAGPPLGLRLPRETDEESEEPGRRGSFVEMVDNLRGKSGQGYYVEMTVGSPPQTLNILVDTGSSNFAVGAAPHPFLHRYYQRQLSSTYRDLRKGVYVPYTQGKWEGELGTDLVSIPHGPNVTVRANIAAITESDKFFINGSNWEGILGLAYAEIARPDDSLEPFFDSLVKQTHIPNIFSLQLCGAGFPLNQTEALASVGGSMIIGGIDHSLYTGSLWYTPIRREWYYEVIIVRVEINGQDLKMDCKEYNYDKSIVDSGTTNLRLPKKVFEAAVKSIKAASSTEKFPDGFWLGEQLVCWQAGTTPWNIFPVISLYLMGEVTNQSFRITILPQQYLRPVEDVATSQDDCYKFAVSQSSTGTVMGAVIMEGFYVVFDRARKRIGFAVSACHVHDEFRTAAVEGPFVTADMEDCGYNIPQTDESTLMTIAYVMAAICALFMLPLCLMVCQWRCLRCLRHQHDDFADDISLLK
Chain of Beta-secretase 1 (P56817 whole entry): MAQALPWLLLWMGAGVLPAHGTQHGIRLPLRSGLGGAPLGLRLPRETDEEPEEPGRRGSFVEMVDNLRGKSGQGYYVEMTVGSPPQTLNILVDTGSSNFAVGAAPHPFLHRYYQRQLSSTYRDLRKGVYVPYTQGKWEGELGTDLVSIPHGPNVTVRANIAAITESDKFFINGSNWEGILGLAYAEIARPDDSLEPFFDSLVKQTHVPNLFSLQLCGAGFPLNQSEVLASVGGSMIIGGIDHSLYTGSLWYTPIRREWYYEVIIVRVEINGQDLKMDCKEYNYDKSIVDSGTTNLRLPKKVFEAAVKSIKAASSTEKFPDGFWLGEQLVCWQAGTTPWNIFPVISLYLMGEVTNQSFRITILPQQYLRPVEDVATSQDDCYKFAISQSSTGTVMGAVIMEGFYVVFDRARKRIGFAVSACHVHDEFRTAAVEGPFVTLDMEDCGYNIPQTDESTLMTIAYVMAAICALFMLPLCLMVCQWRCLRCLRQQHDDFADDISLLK

SMILES	IC50 (Beta-secretase 1) [nM]	viability at 24 h, 5 µM [1] [%]	viability at 24 h, 10 µM [2] [%]	inhibition [3] [%]	inhibition [4] [%]
COc1cccc2cc(C(=O)Nc3cc(Br)ccc3N3CCN(Cc4ccccc4)CC3)c(=N)oc12	> 10000	–	–	–	–
O=C(Nc1cc(Br)ccc1N1CCN(Cc2ccccc2)CC1)c1cc2ccccc2o/c1=N\c1ccccc1	503	102	95	60.9	64.7
CC(C)C[C@H](NC(=O)[C@H](CC(N)=O)NC(=O)[C@@H](NC(=O)[C@@H](N)CCC(=O)O)C(C)C)[C@@H](O)CC(C)C(=O)N[C@@H](C)C(=O)N[C@@H](CCC(=O)O)C(=O)N[C@@H](Cc1ccccc1)C(=O)O (single isomer, unassigned)	–	< 70	< 70	–	–
O=C(Nc1cc(Br)ccc1N1CCN(CCN2C(=O)c3ccccc3C2=O)CC1)c1cc2ccccc2o/c1=N\c1ccccc1	98	108	96.5	13.6	39.4
O=C(Nc1cc(Br)ccc1N1CCN(C(=O)c2cccc([N+](=O)[O-])c2)CC1)c1cc2ccccc2o/c1=N\c1ccccc1	26400	–	–	–	–
N#CCCCN1CCN(c2ccc(Br)cc2NC(=O)c2cc3ccccc3o/c2=N\c2ccccc2)CC1	> 10000	–	–	–	–
O=C(Nc1cc(Br)ccc1N1CCN(CCc2cc3ccccc3[nH]2)CC1)c1cc2ccccc2o/c1=N\c1ccccc1	928	105	111	37.8	57.6
O=C(Nc1cc(Br)ccc1N1CCN(CCCN2C(=O)c3ccccc3C2=O)CC1)c1cc2ccccc2o/c1=N\c1ccccc1	326	101	–	44.3	–
COc1ccccc1C(=O)N1CCN(c2ccc(Br)cc2NC(=O)c2cc3ccccc3o/c2=N\c2ccccc2)CC1	25700	–	–	–	–
COc1ccc(CN2CCN(c3ccc(Br)cc3NC(=O)c3cc4ccccc4o/c3=N\c3ccccc3)CC2)cc1	578	101	98.3	–	22.9
O=C(Nc1cc(Br)ccc1N1CCNCC1)c1cc2ccccc2o/c1=N\c1ccccc1	9270	–	–	–	–
N=c1oc2ccccc2cc1C(=O)Nc1cc(Br)ccc1N1CCN(Cc2ccccc2)CC1	1220	99.7	98.9	26.4	58.3
CC(C)(C)OC(=O)N1CCN(c2ccc(Br)cc2NC(=O)c2cc3ccccc3o/c2=N\c2ccccc2)CC1	9810	–	–	–	–
O=C(Nc1cc(Br)ccc1N1CCN(C(=O)c2cccs2)CC1)c1cc2ccccc2o/c1=N\c1ccccc1	3550	–	–	–	–
N#Cc1cccc(CN2CCN(c3ccc(Br)cc3NC(=O)c3cc4ccccc4o/c3=N\c3ccccc3)CC2)c1	119	91.2	88.7	–	51.8
COc1cccc2cc(C(=O)Nc3cc(Br)ccc3N3CCN(Cc4ccccc4)CC3)/c(=N/c3ccccc3)oc12	> 10000	–	–	–	–
O=C(Nc1cc(Br)ccc1N1CCN(CCCCN2C(=O)c3ccccc3C2=O)CC1)c1cc2ccccc2o/c1=N\c1ccccc1	854	–	–	–	–
O=C(Nc1cc(Br)ccc1N1CCN(CCO)CC1)c1cc2ccccc2o/c1=N\c1ccccc1	849	105	101	41.3	48.2
O=C(Nc1cc(Br)ccc1N1CCN(C(=O)c2cccc(Cl)c2)CC1)c1cc2ccccc2o/c1=N\c1ccccc1	> 10000	–	–	–	–
O=C(Nc1cc(Br)ccc1N1CCN(C(=O)c2ccco2)CC1)c1cc2ccccc2o/c1=N\c1ccccc1	741	93	95.4	53.1	65.8
CC(C)(C)OC(=O)N1CCN(c2ccc(Br)cc2NC(=O)c2cc3ccccc3oc2=N)CC1	> 10000	–	–	–	–
COc1ccc(C(=O)N2CCN(c3ccc(Br)cc3NC(=O)c3cc4ccccc4o/c3=N\c3ccccc3)CC2)cc1	> 10000	–	–	–	–
